Measured values from publication PMC6477682 (Journal of the American Chemical Society, 2018).

Experiments:
[1] = system: LOS- A. baumannii cells; assay: Photoinactivation of LOS- A. baumannii; type: cell-based, Acinetobacter baumannii; details: at the same concentrations, with and without photoirradiation (Figure 5c)
Summary of the method: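 AB5075-derived LOS− strain grown to OD600~0.7, washed, diluted in PBS (pH 7.4) to ~1×10^8 cfu/mL, incubated 15 min with eosin-conjugated peptide (2 µM) or controls. Half the suspension irradiated 15 min with blue light (120 W lamp, fluorescein filter, 20X objective); the other half kept dark. Plated on LB agar + 10 µg/mL polymyxin b, 24 h. Killing from colony counts vs untreated PBS control; mean of two trials.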

[2] = system: S. aureus; assay: Photoinactivation; type: cell-based, Staphylococcus aureus; details: at 1 µM and 2 µM, with and without photoirradiation (Figure 4c)

O=C1OC2(c3ccccc31)c1cc(Br)c(O)c(Br)c1Oc1c2cc(Br)c(O)c1Br [eosin]
LOS- A. baumannii cell death, controls [1]: did not elicit A. baumannii cell death | S. aureus cell death, controls [2]: did not elicit cell death
